Assay results of several laboratories.
Compare with care: the assays were run in different laboratories.
Target: Protein kinase C zeta type (PRKCZ, Homo sapiens, UniProt Q05513)

Structure (SMILES) | assay | conditions | measurement | result
Cc1ccc(Nc2nccc(N(C)c3ccc4c(C)n(C)nc4c3)n2)cc1S(N)(=O)=O | enzyme activity, inhibitor | 10 µM | inhibition | -2%
CCC1(CC)NC(=O)c2c(c3ccc(Cl)c(Cl)c3n2C)C1C#N (centres unmarked) | thermal stability, DSF | 10 µM | ΔTm | -0.4 °C
CCN(CC)c1ccc(C2=NNC(=O)CC2C)cc1[N+](=O)[O-] (centres unmarked) | enzyme activity, inhibitor | 10 µM | remaining activity | 102%
O=C1NC(=O)c2cc(Nc3ccc(F)cc3)c(Nc3ccc(F)cc3)cc21 | cell-free assay | 0.5 µM | remaining signal | 100%
Cn1c2c(c3ccccc31)C(C#N)C(C)(C)NC2=O (centres unmarked) | thermal stability, DSF | 10 µM | ΔTm | -0.3 °C
CCCS(=O)(=O)Nc1ccc(F)c(C(=O)c2c[nH]c3ncc(-c4ccc(Cl)cc4)cc23)c1F | enzyme activity, inhibitor | 1 µM | inhibition | < 20%
N#CCCc1ccc2c(c1)-c1[nH]c3ccc([N+](=O)[O-])cc3c1CC(=O)N2 | cell-free assay | 0.5 µM | remaining signal | 83.4%
CC(C)(C)c1nc(-c2cccc(NS(=O)(=O)c3c(F)cccc3F)c2F)c(-c2ccnc(N)n2)s1 | enzyme activity, inhibitor, radiometric | 1 µM | remaining activity | 109%
CN1CCC2(CC1)NC(=O)c1c(c3ccc(Cl)c(Cl)c3n1C)C2C#N (racemic) | thermal stability, DSF | 10 µM | ΔTm | 0 °C
COc1cc2ncnc(Nc3ccc(Oc4ccccc4)c(C)c3C)c2cc1OC | enzyme activity, inhibitor | 1 µM | inhibition | 14%
COc1cc(Nc2cnc(C#N)c(O[C@H](C)CN(C)C)n2)ncc1-c1cnn(C)c1 | enzyme activity, inhibitor, radiometric | 10 µM | remaining activity | 79%
Cc1ccc(C(=O)NCc2ccsc2)cc1C#Cc1cn(C(C)C)c2ncnc(N)c12 | enzyme activity, inhibitor | 1 µM | activity vs control | 111%
COc1cc(/C=C/C(=O)CC(=O)/C=C/c2ccc(O)c(OC)c2)ccc1O | enzyme activity, inhibitor | 1 µM | activity vs control | 94%
CC/C(=N\NC(=O)NCc1cccc(O)c1)c1ccc(O)c(C)c1O | enzyme activity, inhibitor | 0.1 µM | inhibition | 11%
Cn1c2c(Cl)c(Cl)ccc2c2cc[nH]c(=O)c21 | thermal stability, DSF | 10 µM | ΔTm | 0.4 °C
CN(c1ncccc1CNc1nc(Nc2ccc3c(c2)CC(=O)N3)ncc1C(F)(F)F)S(C)(=O)=O | enzyme activity, inhibitor | 1 µM | inhibition | 0%
CC(C)(C)C(=O)c1sc(NC2CCCCC2)nc1N | enzyme activity, inhibitor | 10 µM | remaining activity | 104%
COc1cccc2c(NCc3ccccc3)nc(-n3c(N)nc4ccccc43)nc12 | target engagement in cells, inhibitor, chemoproteomics | 20 mM | inhibition | 19.7%
Cc1cnc(NC2CCOCC2)nc1-n1cnc(C(=O)NC(CN)c2cc(F)cc(Cl)c2)c1 (centres unmarked) | enzyme activity, inhibitor, radiometric | 1 µM | remaining activity | 106%
Oc1cccc(-c2nc(N3CCOCC3)c3oc4ncccc4c3n2)c1 | enzyme activity, inhibitor | 10 µM | remaining activity | 98%
Nc1nc(NC2CCCCC2)sc1C(=O)c1ccccc1 | enzyme activity, inhibitor | 10 µM | remaining activity | 83%
COc1cc(-c2cc(-c3ccc(N4CCNCC4)cc3)cnc2C)cc(OC)c1OC | enzyme activity, inhibitor | 1 µM | inhibition | 3%
O=C(Nc1cnn(-c2csc(C(=O)NC3COC3)c2)c1)Nc1c(F)cccc1Cl | enzyme activity, inhibitor | 5 µM | remaining activity | 93.6%
Cn1c2c(Cl)c(Cl)ccc2c2cn[nH]c(=O)c21 | thermal stability, DSF | 10 µM | ΔTm | 0 °C
CCCCNc1ncc2c(-c3ccc(F)cc3)nn(C[C@H]3CC[C@H](N)CC3)c2n1 | target engagement in cells, inhibitor, chemoproteomics | 20 mM | inhibition | -19.6%
CNC(=O)c1cc(Oc2ccc(NC(=O)Nc3ccc(Cl)c(C(F)(F)F)c3)cc2)ccn1 | enzyme activity, inhibitor | 10 µM | inhibition | -5%
